Reference: ChEMBL document CHEMBL1641462, “Synthesis and in vivo evaluation of ¹⁸F-fluoroethyl GF120918 and XR9576 as positron emission tomography probes for assessing the function of drug efflux transporters” (Bioorg Med Chem, 2011)

Tests used:
Heart [1] = experiment: Biodistribution in FVB mouse heart assessed per gram of tissue at 1 to 4.8 MBq, iv after 5 mins; assay type: ADME, organism-based; conditions: in vivo
Summary of the method: (§1)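 Male FVB mice (8–10 weeks, 25–29 g) received tracer iv (1.0–4.8 MBq, 7.1–34 pmol). Killed by cervical dislocation at 5, 15, 30, 60 or 90 min. Blood taken by heart puncture; tissues dissected, weighed and gamma-counted. Activity decay-corrected to injection time and given as %ID/g; mean ± SD, n = 4 per time point.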

Lung [2] = experiment: Biodistribution in FVB mouse lung assessed per gram of tissue at 1 to 4.8 MBq, iv after 5 mins; assay type: ADME, organism-based; conditions: in vivo; summary of the method: as §1
Liver [3] = experiment: Biodistribution in FVB mouse liver assessed per gram of tissue at 1 to 4.8 MBq, iv after 5 mins; assay type: ADME, organism-based; conditions: in vivo; summary of the method: as §1
Brain [4] = experiment: Biodistribution in FVB mouse brain assessed per gram of tissue at 1 to 4.8 MBq, iv after 5 mins; assay type: ADME, organism-based; conditions: in vivo; summary of the method: as §1
Heart [5] = experiment: Biodistribution in FVB mouse heart assessed per gram of tissue at 1 to 4.8 MBq, iv after 15 mins; assay type: ADME, organism-based; conditions: in vivo, 0.25 h; summary of the method: as §1
Liver [6] = experiment: Biodistribution in FVB mouse liver assessed per gram of tissue at 1 to 4.8 MBq, iv after 15 mins; assay type: ADME, organism-based; conditions: in vivo, 0.25 h; summary of the method: as §1
Pancreas [7] = experiment: Biodistribution in FVB mouse pancreas assessed per gram of tissue at 1 to 4.8 MBq, iv after 15 mins; assay type: ADME, organism-based; conditions: in vivo, 0.25 h
Summary of the method: (§2)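 Male FVB mice (8–10 weeks, 25–29 g) given tracer 1.0–4.8 MBq/7.1–34 pmol iv; killed by cervical dislocation at set times (n = 4 per group). Blood by heart puncture; tissues dissected, weighed and gamma counted. Radioactivity decay-corrected to injection time, expressed as %ID/g, mean ± SD.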

Kidney [8] = experiment: Biodistribution in FVB mouse kidney assessed per gram of tissue at 1 to 4.8 MBq, iv after 15 mins; assay type: ADME, organism-based; conditions: in vivo, 0.25 h; summary of the method: as §1
[9] = Biodistribution in FVB mouse small intestine assessed per gram of tissue at 1 to 4.8 MBq, iv after 15 mins; assay type: ADME, organism-based; conditions: in vivo, 0.25 h; summary of the method: as §2
Bone [10] = experiment: Biodistribution in FVB mouse bone assessed per gram of tissue at 1 to 4.8 MBq, iv after 15 mins; assay type: ADME, organism-based, Bone element; conditions: in vivo, 0.25 h; summary of the method: as §1
Blood [11] = experiment: Biodistribution in FVB mouse blood assessed per gram of tissue at 1 to 4.8 MBq, iv after 30 mins; assay type: ADME, organism-based; conditions: in vivo, 0.5 h; summary of the method: as §1
Lung [12] = experiment: Biodistribution in FVB mouse lung assessed per gram of tissue at 1 to 4.8 MBq, iv after 30 mins; assay type: ADME, organism-based; conditions: in vivo, 0.5 h; summary of the method: as §1
Liver [13] = experiment: Biodistribution in FVB mouse liver assessed per gram of tissue at 1 to 4.8 MBq, iv after 30 mins; assay type: ADME, organism-based; conditions: in vivo, 0.5 h; summary of the method: as §1
Spleen [14] = experiment: Biodistribution in FVB mouse spleen assessed per gram of tissue at 1 to 4.8 MBq, iv after 30 mins; assay type: ADME, organism-based; conditions: in vivo, 0.5 h; summary of the method: as §2
Kidney [15] = experiment: Biodistribution in FVB mouse kidney assessed per gram of tissue at 1 to 4.8 MBq, iv after 30 mins; assay type: ADME, organism-based; conditions: in vivo, 0.5 h; summary of the method: as §1
[16] = Biodistribution in FVB mouse small intestine assessed per gram of tissue at 1 to 4.8 MBq, iv after 30 mins; assay type: ADME, organism-based; conditions: in vivo, 0.5 h; summary of the method: as §2
Bone [17] = experiment: Biodistribution in FVB mouse bone assessed per gram of tissue at 1 to 4.8 MBq, iv after 30 mins; assay type: ADME, organism-based, Bone element; conditions: in vivo, 0.5 h; summary of the method: as §1
Blood [18] = experiment: Biodistribution in FVB mouse blood assessed per gram of tissue at 1 to 4.8 MBq, iv after 60 mins; assay type: ADME, organism-based; conditions: in vivo, 1 h; summary of the method: as §1
Heart [19] = experiment: Biodistribution in FVB mouse heart assessed per gram of tissue at 1 to 4.8 MBq, iv after 60 mins; assay type: ADME, organism-based; conditions: in vivo, 1 h; summary of the method: as §1
Muscle tissue [20] = experiment: Biodistribution in FVB mouse muscle assessed per gram of tissue at 1 to 4.8 MBq, iv after 60 mins; assay type: ADME, organism-based; conditions: in vivo, 1 h; summary of the method: as §1
Lung [21] = experiment: Biodistribution in FVB mouse lung assessed per gram of tissue at 1 to 4.8 MBq, iv after 90 mins; assay type: ADME, organism-based; conditions: in vivo, 1.5 h; summary of the method: as §1
Liver [22] = experiment: Biodistribution in FVB mouse liver assessed per gram of tissue at 1 to 4.8 MBq, iv after 90 mins; assay type: ADME, organism-based; conditions: in vivo, 1.5 h; summary of the method: as §1
Pancreas [23] = experiment: Biodistribution in FVB mouse pancreas assessed per gram of tissue at 1 to 4.8 MBq, iv after 90 mins; assay type: ADME, organism-based; conditions: in vivo, 1.5 h; summary of the method: as §2
Spleen [24] = experiment: Biodistribution in FVB mouse spleen assessed per gram of tissue at 1 to 4.8 MBq, iv after 90 mins; assay type: ADME, organism-based; conditions: in vivo, 1.5 h; summary of the method: as §2
Kidney [25] = experiment: Biodistribution in FVB mouse kidney assessed per gram of tissue at 1 to 4.8 MBq, iv after 90 mins; assay type: ADME, organism-based; conditions: in vivo, 1.5 h; summary of the method: as §1
Muscle tissue [26] = experiment: Biodistribution in FVB mouse muscle assessed per gram of tissue at 1 to 4.8 MBq, iv after 90 mins; assay type: ADME, organism-based; conditions: in vivo, 1.5 h; summary of the method: as §1
Brain [27] = experiment: Biodistribution in FVB mouse brain assessed per gram of tissue at 1 to 4.8 MBq, iv after 90 mins; assay type: ADME, organism-based; conditions: in vivo, 1.5 h; summary of the method: as §1
Brain [28] = experiment: Biodistribution in P-gp/BCRP knockout mouse brain at 3.3 to 4.9 MBq, iv after up to 60 mins; assay type: ADME, organism-based; conditions: in vivo, 1 h
Brain [29] = experiment: AUC (0 to 60 mins) in wild type mouse brain at 2.8 to 5.6 MBq, iv; assay type: ADME, organism-based; conditions: in vivo
Summary of the method: (§3)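 Small-animal PET in male wild-type and knockout mice under isoflurane (1.0–1.5%), prone on the scanner bed. Tracer (2.8–5.6 MBq, 20–40 pmol) given iv, with or without co-injected GF120918 at 5 mg/kg. Dynamic 60-min list-mode scan. Decay-corrected SUV read from ROIs on brain, and on the ventricular cavity for blood. AUC taken over 0–60 min in SUV·min; n = 4 per group.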

Brain [30] = experiment: AUC (0 to 60 mins) in P-gp/BCRP knockout mouse brain at 2.8 to 5.6 MBq, iv; assay type: ADME, organism-based; conditions: in vivo; summary of the method: as §3
Brain [31] = experiment: Ratio of AUC (0 to 60 mins) in P-gp knockout mouse brain to AUC (0 to 60 mins) in wild type mouse brain at 2.8 to 5.6 MBq, iv; assay type: ADME, organism-based; conditions: in vivo
Brain [32] = experiment: AUC (0 to 60 mins) in P-gp knockout mouse brain at 2.8 to 5.6 MBq, iv; assay type: ADME, organism-based; conditions: in vivo; summary of the method: as §3
Brain [33] = experiment: Ratio of AUC (0 to 60 mins) in wild type mouse brain to AUC (0 to 60 mins) in wild type mouse brain at 2.8 to 5.6 MBq, iv co-administered with GF120918; assay type: ADME, organism-based; conditions: in vivo
Blood [34] = experiment: AUC (0 to 60 mins) in wild type mouse blood at 2.8 to 5.6 MBq, iv; assay type: ADME, tissue-based; summary of the method: as §3
Blood [35] = experiment: AUC (0 to 60 mins) in P-gp/BCRP knockout mouse blood at 2.8 to 5.6 MBq, iv; assay type: ADME, tissue-based; summary of the method: as §3
Blood [36] = experiment: AUC (0 to 60 mins) in P-gp knockout mouse blood at 2.8 to 5.6 MBq, iv; assay type: ADME, tissue-based; summary of the method: as §3
[37] = Fold increase in brain-to-blood ratio of drug level in FVB mouse at 1 to 4.8 MBq, iv co-administered with 5 mg/kg, iv of GF120918; conditions: brain and blood, with GF120918, 5 mg/kg iv
[38] = Fold increase in testis-to-blood ratio of drug level in FVB mouse at 1 to 4.8 MBq, iv co-administered with 5 mg/kg, iv of GF120918; conditions: testis and blood, with GF120918, 5 mg/kg iv

## COc1cc(NC(=O)c2cnc3ccccc3c2)c(C(=O)Nc2ccc(CCN3CCc4cc(OC)c(OCC[18F])cc4C3)cc2)cc1OC
Heart [1]
  Drug uptake: 7.44 % ID/g
Lung [2]
  Drug uptake: 22.5 % ID/g
Liver [3]
  Drug uptake: 29.33 % ID/g
Brain [4]
  Drug uptake: 0.13 % ID/g
Heart [5]
  Drug uptake: 3.49 % ID/g
Liver [6]
  Drug uptake: 31.06 % ID/g
Pancreas [7]
  Drug uptake: 8.27 % ID/g
Kidney [8]
  Drug uptake: 16.09 % ID/g
[9]
  Drug uptake: 9.42 % ID/g
Bone [10]
  Drug uptake: 1.85 % ID/g
Blood [11]
  Drug uptake: 0.63 % ID/g
Lung [12]
  Drug uptake: 17.89 % ID/g
Liver [13]
  Drug uptake: 23.23 % ID/g
Spleen [14]
  Drug uptake: 6.34 % ID/g
Kidney [15]
  Drug uptake: 11.34 % ID/g
[16]
  Drug uptake: 14.09 % ID/g
Bone [17]
  Drug uptake: 1.45 % ID/g
Blood [18]
  Drug uptake: 0.61 % ID/g
Heart [19]
  Drug uptake: 2.09 % ID/g
Muscle tissue [20]
  Drug uptake: 0.92 % ID/g
Lung [21]
  Drug uptake: 15.76 % ID/g
Liver [22]
  Drug uptake: 22.18 % ID/g
Pancreas [23]
  Drug uptake: 13.56 % ID/g
Spleen [24]
  Drug uptake: 7.42 % ID/g
Kidney [25]
  Drug uptake: 10.17 % ID/g
Muscle tissue [26]
  Drug uptake: 0.68 % ID/g
Brain [27]
  Drug uptake: 0.1 % ID/g
Brain [28]
  Activity: Active
Brain [29]
  SUV: 4
Brain [30]
  AUC: 32.9 SUV·min
Brain [31]
  Ratio AUC: 2.3
Brain [32]
  SUV: 9.1
Brain [33]
  Ratio AUC: 7.1
Blood [34]
  AUC: 33.2 SUV·min
Blood [35]
  AUC: 33.9 SUV·min
Blood [36]
  AUC: 45 SUV·min
[37]
  Fold increase: 10
[38]
  Fold increase: 5

## COc1cc2c(cc1OC)CN(CCc1ccc(NC(=O)c3cccc4c(=O)c5cccc(OCC[18F])c5[nH]c34)cc1)CC2
Heart [1]
  Drug uptake: 6.65 % ID/g
Lung [2]
  Drug uptake: 19.6 % ID/g
Liver [3]
  Drug uptake: 4.88 % ID/g
Brain [4]
  Drug uptake: 0.18 % ID/g
Heart [5]
  Drug uptake: 2.43 % ID/g
Liver [6]
  Drug uptake: 5.99 % ID/g
Pancreas [7]
  Drug uptake: 9.68 % ID/g
Kidney [8]
  Drug uptake: 24.17 % ID/g
[9]
  Drug uptake: 7.09 % ID/g
Bone [10]
  Drug uptake: 1.66 % ID/g
Blood [11]
  Drug uptake: 0.65 % ID/g
Lung [12]
  Drug uptake: 7.21 % ID/g
Liver [13]
  Drug uptake: 5.35 % ID/g
Spleen [14]
  Drug uptake: 5.82 % ID/g
Kidney [15]
  Drug uptake: 19.45 % ID/g
[16]
  Drug uptake: 7.6 % ID/g
Bone [17]
  Drug uptake: 1.63 % ID/g
Blood [18]
  Drug uptake: 0.4 % ID/g
Heart [19]
  Drug uptake: 1.19 % ID/g
Muscle tissue [20]
  Drug uptake: 0.53 % ID/g
Lung [21]
  Drug uptake: 4.09 % ID/g
Liver [22]
  Drug uptake: 14.82 % ID/g
Pancreas [23]
  Drug uptake: 15.21 % ID/g
Spleen [24]
  Drug uptake: 4.71 % ID/g
Kidney [25]
  Drug uptake: 19.98 % ID/g
Muscle tissue [26]
  Drug uptake: 0.38 % ID/g
Brain [27]
  Drug uptake: 0.13 % ID/g
Brain [28]
  Activity: Active
Brain [29]
  SUV: 4.4
Brain [30]
  AUC: 39.8 SUV·min
Brain [31]
  Ratio AUC: 2.4
Brain [32]
  SUV: 10.6
Brain [33]
  Ratio AUC: 6.9
Blood [34]
  AUC: 25.6 SUV·min
Blood [35]
  AUC: 25 SUV·min
Blood [36]
  AUC: 23.5 SUV·min
[37]
  Fold increase: 10
[38]
  Fold increase: 7
